# Experiments:
# [1] = test system: SW-620; experiment: Cytotoxicity against human SW620 cells after 72 hrs by MTT assay; format: functional, cell-based; conditions: SW-620, 72 h
# How it was run: (§1)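 Tumour lines kept in DMEM with 10% FBS and 1% penicillin/streptomycin at 37°C, 5% CO2. Seeded at 1500-5000 cells/well by doubling time and size, 24 h, then compound in DMSO-containing medium (final DMSO 0.1%) for 72 h. MTT (5 mg/mL) 4 h at 37°C, DMSO solubilisation, absorbance at 570 nm.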
# [2] = test system: A549; experiment: Cytotoxicity against human A549 cells after 72 hrs by MTT assay; format: functional, cell-based; conditions: A549, 72 h; how it was run: as §1
# [3] = Cytotoxicity against human EJ28 cells after 72 hrs by MTT assay; format: functional, cell-based; conditions: EJ-28, 72 h; how it was run: as §1
# [4] = test system: HT-1080; experiment: Cytotoxicity against human HT1080 cells after 72 hrs by MTT assay; format: functional, cell-based; conditions: HT-1080, 72 h; how it was run: as §1
# [5] = test system: MCF7; experiment: Cytotoxicity against human MCF7 cells after 72 hrs by MTT assay; format: functional, cell-based; conditions: MCF7, 72 h; how it was run: as §1
# [6] = test system: NHDF; experiment: Cytotoxicity against NHDF after 72 hrs by MTT assay; format: cell-based; conditions: Homo sapiens
# How it was run: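 NHDF grown in DMEM with 5% FBS at 37°C, 5% CO2. Seeded at 1500-5000 cells/well, 24 h, then compound added in DMSO-containing medium (final DMSO 0.1%) for 72 h. MTT (5 mg/mL in medium) added for 4 h at 37°C, formazan dissolved in DMSO, absorbance read at 570 nm.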
# [7] = test system: SW-620; experiment: Cytotoxicity against human SW620 cells assessed as inhibition of cell proliferation at 20 uM after 72 hrs by MTT assay relative to control; format: functional; conditions: SW-620, 72 h
# How it was run: (§2)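 Single-concentration screen at 20 μM with 72 h exposure in DMEM with 10% FBS, final DMSO 0.1%. Read-out was MTT (5 mg/mL, 4 h, 37°C), DMSO solubilisation and absorbance at 570 nm, expressed as percent inhibition. Lines reaching a threshold percentage went on to IC50 determination.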
# [8] = test system: A549; experiment: Cytotoxicity against human A549 cells assessed as inhibition of cell proliferation at 20 uM after 72 hrs by MTT assay relative to control; format: functional; conditions: A549, 72 h; how it was run: as §2
# [9] = Cytotoxicity against human EJ28 cells assessed as inhibition of cell proliferation at 20 uM after 72 hrs by MTT assay relative to control; format: functional; conditions: EJ-28, 72 h; how it was run: as §2
# [10] = test system: HT-1080; experiment: Cytotoxicity against human HT1080 cells assessed as inhibition of cell proliferation at 20 uM after 72 hrs by MTT assay relative to control; format: functional; conditions: HT-1080, 72 h; how it was run: as §2
# [11] = test system: MCF7; experiment: Cytotoxicity against human MCF7 cells assessed as inhibition of cell proliferation at 20 uM after 72 hrs by MTT assay relative to control; format: functional; conditions: MCF7, 72 h; how it was run: as §2
smiles,measurement,setting,value
COc1ccc(/C=C2\CCC/C(=C\c3ccc(O)c(O)c3)C2=O)cc1OC,IC50,[1],10.5 µM
same,IC50,[2],> 20 µM
same,IC50,[3],12.1 µM
same,IC50,[4],4.2 µM
same,IC50,[5],14.4 µM
same,IC50,[6],25.2 µM
same,inhibition at 20 µM,[7],> 50%
same,inhibition at 20 µM,[8],> 50%
same,inhibition at 20 µM,[9],> 50%
same,inhibition at 20 µM,[10],> 50%
same,inhibition at 20 µM,[11],> 50%

# Reference: ChEMBL document CHEMBL4270616, “Asymmetrical meta-methoxylated diarylpentanoids: Rational design, synthesis and anti-cancer evaluation in-vitro” (Eur J Med Chem, 2018)
